Laboratory results reported in ChEMBL document CHEMBL5257027 (Eur J Med Chem, 2016).

What was measured:
Format in all cases: functional
[1] = system: Panel leukemia (Carcinoma cell lines); test: Antiproliferative activity against human Panel leukemia (5 Carcinoma cell lines) assessed as reduction in mean cell growth
Method in brief: (§1)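 NCI five-dose testing across the 58-line panel gives GI50, TGI and LC50 for each line. Subpanel lines report mean GI50 for each of the nine cancer types.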

[2] = Antiproliferative activity against human Panel NCI-58 (58 Carcinoma cell lines) assessed as reduction in mean cell growth at 10 uM; set-up: scale not given: the % may be the effect or the level left
Method in brief: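 NCI 58-cell-line screen covering leukemia, NSCLC, colon, CNS, melanoma, ovarian, renal, prostate and breast lines. Compounds given once at […] (micromolar per the line). Percent inhibition taken as 100 minus growth percent. Panel line reports the mean over all 58 lines.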

[3] = system: Panel ovarian (Carcinoma cell lines); test: Antiproliferative activity against human Panel ovarian (7 Carcinoma cell lines) assessed as reduction in mean cell growth; method in brief: as §1
[4] = system: Panel prostate (Carcinoma cell lines); test: Antiproliferative activity against human Panel prostate (2 Carcinoma cell lines) assessed as reduction in mean cell growth; method in brief: as §1
[5] = system: Panel melanoma (Carcinoma cell lines); test: Antiproliferative activity against human Panel melanoma (9 Carcinoma cell lines) assessed as reduction in mean cell growth; method in brief: as §1
[6] = system: Panel breast (Carcinoma cell lines); test: Antiproliferative activity against human Panel breast (6 Carcinoma cell lines) assessed as reduction in mean cell growth; method in brief: as §1
[7] = system: Panel colon (Carcinoma cell lines); test: Antiproliferative activity against human Panel colon (7 Carcinoma cell lines) assessed as reduction in mean cell growth; method in brief: as §1
[8] = Antiproliferative activity against human Panel non-small cell lung cancer (8 Carcinoma cell lines) assessed as reduction in mean cell growth; conditions: Non-small cell lung cancer cell line; method in brief: as §1
[9] = system: Panel CNS (Carcinoma cell lines); test: Antiproliferative activity against human Panel CNS (6 Carcinoma cell lines) assessed as reduction in mean cell growth; method in brief: as §1
[10] = system: Panel renal (Carcinoma cell lines); test: Antiproliferative activity against human Panel renal (8 Carcinoma cell lines) assessed as reduction in mean cell growth; method in brief: as §1

GI50 [1]: 3.4 µM
GI50 [3]: 4.72 µM
GI50 [4]: 5.95 µM
GI50 [5]: 4.15 µM
GI50 [6]: 3.35 µM
GI50 [7]: 3.73 µM
GI50 [9]: 7.19 µM
GI50 [10]: 4.63 µM
SMILES: COc1cccc(-c2nn(-c3ccccc3)cc2-c2ccnc(NCCNC(=O)Nc3ccc(Cl)c(Cl)c3)c2)c1
Activity [2]: >80%
GI50 [8]: 3.02 µM
